pIC50: −log10 of the molar value.

One may read the pIC50 as the IC50 on a negative log10 scale, so that one unit is a factor of ten. Low readings indicate a high IC50, high ones a low IC50. As a reminder, the logP is the decadic logarithm of the partition coefficient of the neutral form, usually between octanol and water.

Data set [1] relates to Trypanosoma cruzi. In words: Antitrypanosomal activity against Trypanosoma cruzi Tulahuen 2 epimastigotes assessed as inhibition of parasite growth at 25 uM relative to control. The class given is functional. The settings on record: read-out: GI. An outline of the steps:
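Epimastigotes of T. cruzi Tulahuen 2 strain exposed to compound at 25 µM. Growth inhibition is given as percentage relative to untreated parasites. Values are means of three separate experiments, SD under 10%.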

Data set [2] relates to Trypanosoma cruzi. In words: Antitrypanosomal activity against Trypanosoma cruzi Tulahuen 2 epimastigotes. The class given is functional, organism-based.
Data set [3] in a line: Octanol-water partition coefficient of the compound. Format: physicochemical.

In the case of `COc1ccc(-c2c(C#N)[n+]([O-])c3cc(C(F)(F)F)ccc3[n+]2[O-])cc1`, in data set [1], the inhibition of growth at 25 µM turned out to be 114%. The same molecule had a pIC50 in data set [2] of 4.97. For the same molecule, in data set [3], the logP was 2.45.
The like results for `COc1ccc2c(c1)[n+]([O-])c(C#N)c(-c1ccc(F)cc1)[n+]2[O-]` were, in that order, 84.2%, 4.84 and 1.97.
In the case of `N#Cc1c(-c2ccc(F)cc2)[n+]([O-])c2cc(Cl)c(Cl)cc2[n+]1[O-]`, the inhibition of growth at 25 µM in data set [1] was 85.3%. Also, in data set [2], the pIC50 is 4.95. The molecule further returned a logP in data set [3] of 2.98.
`Cc1ccc2c(c1)[n+]([O-])c(C#N)c(-c1cccs1)[n+]2[O-]`: the inhibition of growth at 25 µM in data set [1] amounted to 74.3%. This molecule also showed a pIC50 in data set [2] of 4.83. In addition, the logP in data set [3] was found to be 1.62.
As for `N#Cc1c(-c2ccc(OC(F)(F)F)cc2)[n+]([O-])c2cc(F)c(F)cc2[n+]1[O-]`, in data set [1], the inhibition of growth at 25 µM was found to be 74.4%. This molecule showed a pIC50 in data set [2] of 5.00. This molecule also gave a logP in data set [3] of 2.45.
With `N#Cc1c(-c2ccccc2)[n+]([O-])c2cc(F)c(F)cc2[n+]1[O-]`, the inhibition of growth at 25 µM in data set [1] was 81.1%. In data set [2], this molecule gave a pIC50 of 4.82. For the same molecule, the logP in data set [3] amounted to 2.62.
For `N#Cc1c(-c2ccco2)[n+]([O-])c2ccc(F)cc2[n+]1[O-]`, in that order: 83.4%, 4.83 and 0.983.
For the molecule `CC1CS(=O)(=O)CCN1/N=C/c1ccc([N+](=O)[O-])o1` (stereo unspecified) [NIFURTIMOX], the inhibition of growth at 25 µM in data set [1] was 100%. In data set [3], the lipophilicity (logP) was -0.746.
Take `N#Cc1c(-c2ccc(Cl)cc2)[n+]([O-])c2ccc(Cl)cc2[n+]1[O-]`: the inhibition of growth at 25 µM in data set [1] came out at 97.5%. The molecule further had a pIC50 in data set [2] of 4.82. The molecule further displayed a logP in data set [3] of 2.87.
For `COc1ccc2c(c1)[n+]([O-])c(C#N)c(-c1ccc(OC(F)(F)F)cc1)[n+]2[O-]`, in that order: 100%, 5.09 and 1.69.
As for `N#Cc1c(-c2cccs2)[n+]([O-])c2ccc(C(F)(F)F)cc2[n+]1[O-]`, the inhibition of growth at 25 µM in data set [1] was 100%. The molecule also gave a pIC50 in data set [2] of 5.11. In data set [3], this molecule registered a logP of 2.27.
The like results for `Cc1cc2c(cc1C)[n+]([O-])c(-c1ccc(F)cc1)c(C#N)[n+]2[O-]` were, in that order, 92.5%, 4.79 and 2.72.
In the case of `N#Cc1c(-c2ccc(OC(F)(F)F)cc2)[n+]([O-])c2ccccc2[n+]1[O-]`, in data set [1], the inhibition of growth at 25 µM is 100%. The molecule further gave a pIC50 in data set [2] of 4.84. The logP in data set [3] amounted to 1.94.
For `N#Cc1c(-c2cccs2)[n+]([O-])c2cc(Cl)c(Cl)cc2[n+]1[O-]`, in that order: 78.5%, 4.98 and 2.41.
The like results for `N#Cc1c(-c2ccc(F)cc2)[n+]([O-])c2ccc(F)cc2[n+]1[O-]` were, in that order, 63.8%, 4.84 and 2.62.
As for `Cc1cc2c(cc1C)[n+]([O-])c(-c1ccco1)c(C#N)[n+]2[O-]`, in data set [1], the inhibition of growth at 25 µM worked out at 64.7%. Also, the pIC50 in data set [2] is 4.70. Moreover, the logP in data set [3] was found to be 1.1.
Regarding `N#Cc1c(-c2ccco2)[n+]([O-])c2cc(Cl)c(Cl)cc2[n+]1[O-]`, the inhibition of growth at 25 µM in data set [1] worked out at 67%. In data set [2], this molecule had a pIC50 of 4.88. Also, in data set [3], the logP stood at 1.64.
For `COc1ccc(-c2c(C#N)[n+]([O-])c3cc(C)c(C)cc3[n+]2[O-])cc1`, in that order: 100%, 4.74 and 2.06.
The like results for `N#Cc1c(-c2ccc(OC(F)(F)F)cc2)[n+]([O-])c2cc(Cl)c(Cl)cc2[n+]1[O-]` were, in that order, 82%, 5.14 and 2.68.
`N#Cc1c(-c2ccc(OC(F)(F)F)cc2)[n+]([O-])c2ccc(Cl)cc2[n+]1[O-]`: the inhibition of growth at 25 µM in data set [1] was found to be 89.1%. For the same molecule, in data set [2], the pIC50 is 5.08. The molecule also displayed a logP in data set [3] of 2.45.
Take `N#Cc1c(-c2ccc(Cl)cc2)[n+]([O-])c2ccc(F)cc2[n+]1[O-]`: the inhibition of growth at 25 µM in data set [1] turned out to be 85.4%. In data set [2], this molecule showed a pIC50 of 4.87. Moreover, the logP in data set [3] is 2.74.
As for `N#Cc1c(NC(=O)c2cccs2)[n+]([O-])c2cc(F)c(F)cc2[n+]1[O-]`, the inhibition of growth at 25 µM in data set [1] came out at 92.4%. Also, in data set [2], the pIC50 is 4.97. The molecule further showed a logP in data set [3] of 1.62.
The like results for `COc1ccccc1N1CCN(c2c(C#N)[n+]([O-])c3cc(Cl)ccc3[n+]2[O-])CC1` were, in that order, 100%, 5.19 and 1.91.
For `N#Cc1c(-c2ccco2)[n+]([O-])c2cc(F)c(F)cc2[n+]1[O-]`, in that order: 70.7%, 4.88 and 1.38.
Consider `N#Cc1c(-c2ccccc2)[n+]([O-])c2ccc(C(F)(F)F)cc2[n+]1[O-]`, for which the inhibition of growth at 25 µM in data set [1] stood at 100%. In data set [2], this molecule had a pIC50 of 4.82. This molecule came in with a logP in data set [3] of 2.72.
For the molecule `Cc1ccc2c(c1)[n+]([O-])c(C#N)c(-c1ccc(OC(F)(F)F)cc1)[n+]2[O-]`, the inhibition of growth at 25 µM in data set [1] came out at 75.1%. Also, in data set [2], the negative-log IC50 (pIC50) is 4.97. In addition, in data set [3], the logP was 2.18.
On to `N#Cc1c(-c2ccccc2)[n+]([O-])c2ccc(F)cc2[n+]1[O-]`, for which the inhibition of growth at 25 µM in data set [1] is 89.4%. Besides, the pIC50 in data set [2] was 4.81. The logP in data set [3] is 2.23.
In the case of `Cc1ccc(-c2c(C#N)[n+]([O-])c3cc(Cl)c(Cl)cc3[n+]2[O-])cc1`, in data set [1], the inhibition of growth at 25 µM was 95.6%. Moreover, in data set [2], the pIC50 is 4.84. The logP in data set [3] is 3.1.
`COc1ccc2c(c1)[n+]([O-])c(C#N)c(-c1ccc(Cl)cc1)[n+]2[O-]`: the inhibition of growth at 25 µM in data set [1] amounted to 111%. For the same molecule, in data set [2], the pIC50 was 4.84. The molecule also had a logP in data set [3] of 2.09.
The like results for `N#Cc1c(NC(=O)c2ccco2)[n+]([O-])c2cc(F)c(F)cc2[n+]1[O-]` were, in that order, 53.1%, 4.72 and 0.868.
Regarding `N#Cc1c(-c2ccc(F)cc2)[n+]([O-])c2ccc(C(F)(F)F)cc2[n+]1[O-]`, in data set [1], the inhibition of growth at 25 µM is 100%. This molecule had a negative-log IC50 (pIC50) in data set [2] of 4.83. In data set [3], this molecule had a logP of 3.1.
The like results for `N#Cc1c(-c2ccc(Cl)cc2)[n+]([O-])c2ccccc2[n+]1[O-]` were, in that order, 97.1%, 4.74 and 2.35.
For `Cc1ccc2c(c1)[n+]([O-])c(C#N)c(-c1ccccc1)[n+]2[O-]`, the inhibition of growth at 25 µM in data set [1] was 88.1%. In addition, in data set [2], the pIC50 was 4.63. The logP in data set [3] amounted to 2.09.
The like results for `Cc1cc2c(cc1C)[n+]([O-])c(-c1ccc(OC(F)(F)F)cc1)c(C#N)[n+]2[O-]` were, in that order, 79.8%, 4.97 and 2.41.
The like results for `Cc1cc2c(cc1C)[n+]([O-])c(-c1ccc(Cl)cc1)c(C#N)[n+]2[O-]` were, in that order, 98.7%, 4.79 and 2.83.
The like results for `N#Cc1c(-c2ccc(F)cc2)[n+]([O-])c2ccccc2[n+]1[O-]` were, in that order, 82.8%, 4.82 and 2.23.
On to `Cc1ccc(-c2c(C#N)[n+]([O-])c3cc(F)ccc3[n+]2[O-])cc1`, for which the inhibition of growth at 25 µM in data set [1] came to 87.3%. Also, the negative logarithm of the IC50 (pIC50) in data set [2] was 4.76. The logP in data set [3] amounted to 2.48.
The like results for `N#Cc1c(N2CCN(c3cccc(C(F)(F)F)c3)CC2)[n+]([O-])c2ccc(Cl)cc2[n+]1[O-]` were, in that order, 94%, 5.17 and 2.99.
The like results for `N#Cc1c(-c2ccc(OC(F)(F)F)cc2)[n+]([O-])c2ccc(F)cc2[n+]1[O-]` were, in that order, 80.2%, 4.88 and 2.33.
Consider `N#Cc1c(-c2ccco2)[n+]([O-])c2ccc(Cl)cc2[n+]1[O-]`, for which the inhibition of growth at 25 µM in data set [1] came to 64.5%. Moreover, in data set [2], the pIC50 is 4.72. Besides, the lipophilicity (logP) in data set [3] worked out at 1.11.
For `N#Cc1c(-c2ccccc2)[n+]([O-])c2ccccc2[n+]1[O-]`, in that order: 36.9%, 4.18 and 1.84.
With `N#Cc1c(-c2ccco2)[n+]([O-])c2ccc(C(F)(F)F)cc2[n+]1[O-]`, the inhibition of growth at 25 µM in data set [1] was 100%. This molecule showed a pIC50 in data set [2] of 4.90. Moreover, in data set [3], the logP was 1.5.
Consider `N#Cc1c(-c2ccc(Cl)cc2)[n+]([O-])c2cc(Cl)c(Cl)cc2[n+]1[O-]`, for which the inhibition of growth at 25 µM in data set [1] is 89.8%. For the same molecule, the negative logarithm of the IC50 (pIC50) in data set [2] was 4.86. The logP in data set [3] was found to be 3.1.
The like results for `Cc1ccc2c(c1)[n+]([O-])c(C#N)c(-c1ccc(Cl)cc1)[n+]2[O-]` were, in that order, 88.4%, 4.76 and 2.6.
For `N#Cc1c(-c2cccs2)[n+]([O-])c2ccc(Cl)cc2[n+]1[O-]`, in that order: 100%, 5.15 and 1.89.
Turning to `Cc1ccc2c(c1)[n+]([O-])c(C#N)c(-c1ccco1)[n+]2[O-]`, in data set [1], the inhibition of growth at 25 µM is 68.5%. Also, the pIC50 in data set [2] is 4.74. The logP in data set [3] amounted to 0.845.
Turning to `N#Cc1c(-c2ccc(OC(F)(F)F)cc2)[n+]([O-])c2ccc(C(F)(F)F)cc2[n+]1[O-]`, the inhibition of growth at 25 µM in data set [1] came out at 100%. In data set [2], this molecule showed a negative logarithm of the IC50 (pIC50) of 5.04. The molecule also showed a logP in data set [3] of 2.79.
Consider `N#Cc1c(-c2cccs2)[n+]([O-])c2ccc(F)cc2[n+]1[O-]`, for which, in data set [1], the inhibition of growth at 25 µM worked out at 100%. The molecule further gave a pIC50 in data set [2] of 4.89. The same molecule showed a lipophilicity (logP) in data set [3] of 1.75.
For `N#Cc1c(-c2cccs2)[n+]([O-])c2ccccc2[n+]1[O-]`, in that order: 100%, 4.90 and 1.35.

The values are drawn from ChEMBL document CHEMBL1208769, “Anti-T. cruzi activities and QSAR studies of 3-arylquinoxaline-2-carbonitrile di-N-oxides” (Bioorg Med Chem Lett, 2010).
